{"data": "Assay results pooled from the literature", "target": "Myosin light chain kinase family member 4 (MYLK4, Homo sapiens, UniProt Q86YV6)", "Sequence (Q86YV6 1-388, as in one of the studies)": "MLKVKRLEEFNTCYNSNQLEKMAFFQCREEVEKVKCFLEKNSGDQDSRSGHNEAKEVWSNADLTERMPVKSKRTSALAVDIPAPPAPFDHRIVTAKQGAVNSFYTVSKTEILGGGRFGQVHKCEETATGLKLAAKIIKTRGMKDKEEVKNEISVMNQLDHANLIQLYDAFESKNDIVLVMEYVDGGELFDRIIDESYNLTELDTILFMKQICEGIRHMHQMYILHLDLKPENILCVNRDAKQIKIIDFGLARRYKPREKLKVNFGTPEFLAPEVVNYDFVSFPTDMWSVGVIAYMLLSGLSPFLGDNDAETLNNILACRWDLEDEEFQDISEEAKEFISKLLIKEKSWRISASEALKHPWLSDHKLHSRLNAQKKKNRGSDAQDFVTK", "note": "Each line is one published result; the experiments were not run side by side."}
{"SMILES": "CCCOc1ccc([C@@H]2[C@@H](C(=O)O)[C@H](c3ccc4c(c3)OCO4)CN2CC(=O)Nc2c(CC)cccc2CC)cc1", "test": "cell-free assay, competition with immobilised ligand", "setting": "1 µM", "endpoint": "remaining binding", "result": "100%"}
{"SMILES": "Nc1ncnc2occ(-c3ccc(NC(=O)Nc4cc(C(F)(F)F)ccc4F)cc3)c12", "test": "enzyme activity, inhibitor", "setting": "20 µM", "endpoint": "remaining activity", "result": "48%"}
{"SMILES": "O=[N+]([O-])c1cccc2[nH]c(CNc3nc(N4CCOCC4)nc4c3ncn4-c3ccsc3)nc12", "test": "binding, competition with immobilised ligand", "setting": "10 µM", "endpoint": "binding vs control", "result": "2.6%"}
{"SMILES": "O=C(Nc1cnn(-c2csc(C(=O)NC3COC3)c2)c1)Nc1c(F)cccc1Cl", "test": "enzyme activity, inhibitor", "setting": "5 µM", "endpoint": "remaining activity", "result": "91.7%"}
{"SMILES": "Cc1ccc(C(=O)Nc2ccc(CN3CCN(C)CC3)c(C(F)(F)F)c2)cc1C#Cc1cnc2cccnn12", "test": "enzyme activity, inhibitor", "setting": "23.5 nM", "endpoint": "remaining activity", "result": "92%"}
{"SMILES": "Fc1cccc(-n2cnc3c(NCc4nc5c(F)c(F)ccc5[nH]4)nc(N4CCOCC4)nc32)c1", "test": "binding, competition with immobilised ligand", "setting": "10 µM", "endpoint": "binding vs control", "result": "2.1%"}
{"SMILES": "O=C(Nc1cnn(-c2csc(C(=O)NC3COC3)c2)c1)Nc1ccccc1Cl", "test": "enzyme activity, inhibitor", "setting": "5 µM", "endpoint": "remaining activity", "result": "85.2%"}
{"SMILES": "Nc1c(C(=O)NCc2ccc(C(=O)NCCCC3CCCCC3)cc2)cnn1-c1ccccc1", "test": "cell-free assay, competition with immobilised ligand", "setting": "0.1 µM", "endpoint": "remaining binding", "result": "100%"}
